# An excerpt weighted towards active compounds, which were near 3% of everything screened.
# Tn6 DDE FP = inhibitors of Tn6 peptide binding to human fibrin DD(E); P02675; Fibrin DD(E) TRITC-Tn6 fluorescence polarization displacement; inhibition, % at 8.3 µM; actives 0.21% (n = 370,000);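 active = inhibition above a per-campaign cutoff: mean of compounds within control limits plus 3 SD, cut at about 15% in these data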;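 note: 0% = median of all compound wells on the plate and 100% = blocking peptide control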
# DDE Tn7 FP inh = disrupts Tn7 cyclic peptide binding to fibrin D-Dimer-E complex | FP displacement of FITC-Tn7 peptide from fibrin DD(E); 0% = median of compound wells per plate | inhibition, % at 8.3 µM | actives 0.13% (n = 370,000) | AID 720508;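 active = inhibition above the mean of compounds falling within the control limits plus 3 SD of them, cut at about 14% in these data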;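 note: 0% = plate median of compound wells and 100% = 10 µM Aha-Tn7 peptide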
#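 Measure: % inhibition scaled between sample-field median and high-control FP; Test system: human fibrin DD(E); Quantity: 2 µM final DD(E) protein; Doses: one dose, 8.3 µM nominal; Schedule: compound with protein 10 min, then 3 h after probe, room temperature; Detection: fluorescence polarization; Medium: Tris buffer with calcium and detergent, pH 7.8.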
# KLK7 zymogen act = activators of human kallikrein-7 zymogen | purified proKLK7, EDANS-DABCYL substrate fluorescence; 100% is mature enzyme control, 0% vehicle | activation, % at 7 µM | P49862 | actives 0.9% (n = 370,000);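 active = activation above the mean of all tested compounds plus 3 SD, computed per campaign excluding outliers beyond control limits, cut at about 13% in these data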
# PLCg1 inh = inhibitors of human phospholipase C gamma1 | purified PLC-gamma1, fluorogenic substrate, fluorescence | P19174 | actives 0.84% (n = 370,000) | AID 720700 | inhibition, % at 12.2 µM; in the data active = inhibition above about 9.5%
# PLC-beta3 inh = blocks human PLC-beta3 enzyme activity. AID 720704. inhibition, % at 12.2 µM. Q01970. Purified PLC-beta3, fluorogenic substrate, fluorescence. actives 0.18% (n = 370,000); in the data active = inhibition above about 11%;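 note: 0% = median of compound wells on plate and 100% = full blocker control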
# NRP1-CendR mod = modulators of CendR peptide binding to human neuropilin-1; O14786; FAM-RPARPAR peptide binding to NRP-1, fluorescence polarization; AID 602438; inhibition, % at 25 µM; actives 0.85% (n = 360,000);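 active = inhibition or corrected inhibition above about 18%, plus a signal ratio from 0.5 to 1.5, limit read from the data, passing the limit was not always enough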
# proKLK7 act conf = confirmation of human kallikrein-7 zymogen activators; activation, % at 7 µM; shares compounds with KLK7 zymogen act; purified proKLK7, EDANS-DABCYL substrate fluorescence; scaled: vehicle 0, mature enzyme 100; actives 68% (n = 3,200);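 active = activation, as change over the incubation, above the mean of all tested compounds plus 3 SD, cut at about 13% in these data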
# EDANS interfere = optically interferes with EDANS-DABCYL signal, flagging KLK7 hits. EDANS-DABCYL substrate fluorescence interference, no enzyme, 4 h; solvent 0%, active enzyme control 100%. actives 80% (n = 3,200). AID 686952. shares compounds with KLK7 zymogen act. activation, % at 7 µM;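 active = activation above the all-compound mean plus 3 SD, ignoring values outside control-based bounds, cut at about 4.8% in these data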;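 note: value is the 4 h activation minus the activation read at time zero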
# K7 EDANS ctr = counter-screen for kallikrein-7 activators: EDANS-DABCYL interference, dose response; actives 20% (n = 250); EDANS-DABCYL peptide fluorescence interference, no enzyme; EC50, µM; shares compounds with KLK7 zymogen act; AID 720493;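 active = compounds that raise the fluorescence signal in this interference counterscreen, with EC50 at or below 10 µM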;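 note: intact quenched peptide substrate alone read at 355 nm excitation and 520 nm emission; signal is fluorescence gain from T0 to T4 after four hours at room temperature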
# Starred values were filed as active, the others as inactive; i = inactive; . = not tested or not shown.
SMILES,Tn6 DDE FP,DDE Tn7 FP inh,KLK7 zymogen act,PLCg1 inh,PLC-beta3 inh,NRP1-CendR mod,proKLK7 act conf,EDANS interfere,others
O=c1[nH]c2ccc(Cl)cc2c(-c2ccccc2)c1N1CCN(CCO)CC1,-2,-6,29*,-468,i,-6,-9,-5,
COC(=O)CCC(=O)N(CCN(Cc1ccccc1)C(=O)CCC(=O)OC)Cc1ccccc1,-1,5,1,0,-7,0,.,.,
C=CCC[C@H](Cc1ccc(F)cc1)C(=O)OC[C@@H](Cc1c[nH]c2ccccc12)NC(=O)[C@@H](CC=C)CC(=O)N[C@@H](CO)Cc1ccccc1,0,-1,1,1,5,2,.,.,
O=C(Nc1cccnc1)c1coc(=O)c2ccccc12,-5,-3,460*,-19,-34,5,355*,343*,
CSc1nc(N2CCOCC2)nc2ccc(C)cc12,3,6,35*,-376,-465,-2,-31,-43,
Nc1ccc2nc3n(c(=O)c2c1)CCC3,9,1,17*,-239,-295,4,10,12*,
O=c1[nH]c(NCCCO)nc2c1C1(CCCC1)Cc1ccccc1-2,-7,-1,13*,i,i,-8,-43,-53,
Cc1ccc2nc(-c3ccc(NC(=O)CSc4nnc(-c5cccc(Cl)c5)n4Cc4ccco4)cc3)sc2c1,-12,0,70*,-49,-83,.,-21,-30,
CC(=O)Nc1ccc(C2Nc3ccccc3C(=O)N2C2CCCCC2)cc1 (stereo unspecified),10,3,13*,-312,-430,4,30*,26*,K7 EDANS ctr=i
O=C(Cc1cc(=O)oc2cc(O)ccc12)N[C@@H](Cc1c[nH]c2ccccc12)C(=O)O,-3,-1,16*,-238,-324,10,91*,90*,
O=C(NCCc1ccc(F)cc1)c1ccc2c(c1)ncn2C1CCCCC1,-3,-1,0,-2,-1,.,.,.,
COc1ccc(OC)c(/C=N/NC(=O)C(O)c2ccccc2)c1 (stereo unspecified),9,3,41*,i,i,2,34*,36*,
Cn1c(=O)c2cc(NC(=O)CC(C)(C)C)ccc2n1-c1ccccc1F,-6,-5,15*,-329,-416,-16,-6,-16,
Fc1cccc(Cl)c1Cn1ncc2ccccc21,-2,5,0,-1,-4,8,.,.,
Cn1cccc1C(=O)N1CCN(S(=O)(=O)c2cccs2)CC1,3,-5,0,-1,1,.,.,.,
COc1ccc(O)c(C(=O)CC(=O)c2ccncc2)c1,2,-3,14*,i,i,-12,282*,290*,
N#CCc1ccc(-c2cccc3nccn23)cc1,1,-1,22*,-285,-408,6,13*,26*,
CC(=O)Oc1ccc2c(=O)c(-c3ccccc3)coc2c1,4,2,90*,-271,-418,-7,274*,247*,
CC(C)C[C@H](NC(=O)c1nc[nH]c1C(=O)NCC(=O)OCc1ccccc1)C(=O)OCc1ccccc1,-9,-13,0,9,-4,8,.,.,
Cc1cc(C)n2cc(CSc3ncn[nH]3)nc2n1,1,-2,28*,-151,-199,4,8,6.8*,
Cc1c(C)c2cc(Cl)c(O)c(CN3CCCC(C)C3)c2oc1=O (stereo unspecified),9,1,42*,i,i,-1,69*,73*,
COc1cccc(N(C)C(=O)[C@@H](C2CC2)[C@@H](O)c2ccc3ccccc3c2)c1,6,-5,0,0,1,.,.,.,
